{
  "source": "ChEMBL document CHEMBL2375357",
  "about": "“Design, synthesis and cytotoxicity of cell death mechanism of rotundic acid derivatives” (Bioorg Med Chem Lett, 2013)",
  "note": "pIC50: −log10 of the molar value.",
  "data": [
    {"tested_on": "NCI-H446", "experiment": "Cytotoxicity against human NCI-H446 cells after 24 hrs by MTT assay", "type": "functional, cell-based", "details": "NCI-H446, 24 h", "outline": "(§1)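 MTT antiproliferative assay on human tumour lines A-375 (melanoma), SPC-A1 (lung adenocarcinoma), HeLa (cervical), HepG2 (hepatoma) and NCI-H446 (small cell lung cancer). Parent rotundic acid run alongside as positive control. IC50 given as mean ± SD, n = 3, each experiment repeated at least three times. Values above 100 μM reported as >100.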", "values": [
      {"molecule": "CC(=O)OC[C@@]1(C)[C@@H]2CC[C@]3(C)[C@H](CC=C4[C@H]5[C@](C(=O)O)(CC[C@@H](C)[C@@]5(C)O)CC[C@]43C)[C@@]2(C)CC[C@@H]1OC(C)=O", "pIC50": 5.15},
      {"molecule": "C[C@@H]1CC[C@]2(C(=O)Nc3ccccc3)CC[C@]3(C)C(=CC[C@@H]4[C@@]5(C)CC[C@H](O)[C@@](C)(CO)[C@@H]5CC[C@]43C)[C@@H]2[C@]1(C)O", "pIC50": 4.15},
      {"molecule": "CC(=O)OC[C@@]1(C)[C@@H]2CC[C@]3(C)[C@H](CC=C4[C@H]5[C@](C(=O)NCCCO)(CC[C@@H](C)[C@@]5(C)O)CC[C@]43C)[C@@]2(C)CC[C@@H]1OC(C)=O", "pIC50": 5.29},
      {"molecule": "C[C@@H]1CC[C@]2(C(=O)Nc3ccccc3CO)CC[C@]3(C)C(=CC[C@@H]4[C@@]5(C)CC[C@H](O)[C@@](C)(CO)[C@@H]5CC[C@]43C)[C@@H]2[C@]1(C)O", "pIC50": 4.86},
      {"molecule": "CC(=O)OC[C@@]1(C)[C@@H]2CC[C@]3(C)[C@H](CC=C4[C@H]5[C@](C(=O)Nc6ccccc6CO)(CC[C@@H](C)[C@@]5(C)O)CC[C@]43C)[C@@]2(C)CC[C@@H]1OC(C)=O", "pIC50": 5.15}
    ]},
    {"tested_on": "HeLa", "experiment": "Cytotoxicity against human HeLa cells after 24 hrs by MTT assay", "type": "functional, cell-based", "details": "not given", "outline": "as §1", "values": [
      {"molecule": "CC(=O)OC[C@@]1(C)[C@@H]2CC[C@]3(C)[C@H](CC=C4[C@H]5[C@](C(=O)O)(CC[C@@H](C)[C@@]5(C)O)CC[C@]43C)[C@@]2(C)CC[C@@H]1OC(C)=O", "pIC50": 4.88},
      {"molecule": "C[C@@H]1CC[C@]2(C(=O)Nc3ccccc3)CC[C@]3(C)C(=CC[C@@H]4[C@@]5(C)CC[C@H](O)[C@@](C)(CO)[C@@H]5CC[C@]43C)[C@@H]2[C@]1(C)O", "pIC50": 4.64},
      {"molecule": "CC(=O)OC[C@@]1(C)[C@@H]2CC[C@]3(C)[C@H](CC=C4[C@H]5[C@](C(=O)NCCCO)(CC[C@@H](C)[C@@]5(C)O)CC[C@]43C)[C@@]2(C)CC[C@@H]1OC(C)=O", "pIC50": 5.16},
      {"molecule": "C[C@@H]1CC[C@]2(C(=O)Nc3ccccc3CO)CC[C@]3(C)C(=CC[C@@H]4[C@@]5(C)CC[C@H](O)[C@@](C)(CO)[C@@H]5CC[C@]43C)[C@@H]2[C@]1(C)O", "pIC50": 4.91},
      {"molecule": "CC(=O)OC[C@@]1(C)[C@@H]2CC[C@]3(C)[C@H](CC=C4[C@H]5[C@](C(=O)Nc6ccccc6CO)(CC[C@@H](C)[C@@]5(C)O)CC[C@]43C)[C@@]2(C)CC[C@@H]1OC(C)=O", "pIC50": 5.48}
    ]},
    {"tested_on": "HepG2", "experiment": "Cytotoxicity against human HepG2 cells after 24 hrs by MTT assay", "type": "functional, cell-based", "details": "HepG2, 24 h", "outline": "as §1", "values": [
      {"molecule": "CC(=O)OC[C@@]1(C)[C@@H]2CC[C@]3(C)[C@H](CC=C4[C@H]5[C@](C(=O)O)(CC[C@@H](C)[C@@]5(C)O)CC[C@]43C)[C@@]2(C)CC[C@@H]1OC(C)=O", "pIC50": 5.16},
      {"molecule": "C[C@@H]1CC[C@]2(C(=O)Nc3ccccc3)CC[C@]3(C)C(=CC[C@@H]4[C@@]5(C)CC[C@H](O)[C@@](C)(CO)[C@@H]5CC[C@]43C)[C@@H]2[C@]1(C)O", "pIC50": 4.19},
      {"molecule": "CC(=O)OC[C@@]1(C)[C@@H]2CC[C@]3(C)[C@H](CC=C4[C@H]5[C@](C(=O)NCCCO)(CC[C@@H](C)[C@@]5(C)O)CC[C@]43C)[C@@]2(C)CC[C@@H]1OC(C)=O", "pIC50": 5.26},
      {"molecule": "C[C@@H]1CC[C@]2(C(=O)Nc3ccccc3CO)CC[C@]3(C)C(=CC[C@@H]4[C@@]5(C)CC[C@H](O)[C@@](C)(CO)[C@@H]5CC[C@]43C)[C@@H]2[C@]1(C)O", "pIC50": "< 4.00"},
      {"molecule": "CC(=O)OC[C@@]1(C)[C@@H]2CC[C@]3(C)[C@H](CC=C4[C@H]5[C@](C(=O)Nc6ccccc6CO)(CC[C@@H](C)[C@@]5(C)O)CC[C@]43C)[C@@]2(C)CC[C@@H]1OC(C)=O", "pIC50": 5.35}
    ]},
    {"tested_on": "A-375", "experiment": "Cytotoxicity against human A375 cells after 24 hrs by MTT assay", "type": "functional, cell-based", "details": "A-375, 24 h", "outline": "as §1", "values": [
      {"molecule": "CC(=O)OC[C@@]1(C)[C@@H]2CC[C@]3(C)[C@H](CC=C4[C@H]5[C@](C(=O)O)(CC[C@@H](C)[C@@]5(C)O)CC[C@]43C)[C@@]2(C)CC[C@@H]1OC(C)=O", "pIC50": 4.94},
      {"molecule": "C[C@@H]1CC[C@]2(C(=O)Nc3ccccc3)CC[C@]3(C)C(=CC[C@@H]4[C@@]5(C)CC[C@H](O)[C@@](C)(CO)[C@@H]5CC[C@]43C)[C@@H]2[C@]1(C)O", "pIC50": 4.15},
      {"molecule": "CC(=O)OC[C@@]1(C)[C@@H]2CC[C@]3(C)[C@H](CC=C4[C@H]5[C@](C(=O)NCCCO)(CC[C@@H](C)[C@@]5(C)O)CC[C@]43C)[C@@]2(C)CC[C@@H]1OC(C)=O", "pIC50": 5.48},
      {"molecule": "C[C@@H]1CC[C@]2(C(=O)Nc3ccccc3CO)CC[C@]3(C)C(=CC[C@@H]4[C@@]5(C)CC[C@H](O)[C@@](C)(CO)[C@@H]5CC[C@]43C)[C@@H]2[C@]1(C)O", "pIC50": 4.72},
      {"molecule": "CC(=O)OC[C@@]1(C)[C@@H]2CC[C@]3(C)[C@H](CC=C4[C@H]5[C@](C(=O)Nc6ccccc6CO)(CC[C@@H](C)[C@@]5(C)O)CC[C@]43C)[C@@]2(C)CC[C@@H]1OC(C)=O", "pIC50": 5.43}
    ]},
    {"tested_on": "not listed separately", "experiment": "Cytotoxicity against human SPC-A1 cells after 24 hrs by MTT assay", "type": "functional, cell-based", "details": "SPCA1, 24 h", "outline": "as §1", "values": [
      {"molecule": "CC(=O)OC[C@@]1(C)[C@@H]2CC[C@]3(C)[C@H](CC=C4[C@H]5[C@](C(=O)O)(CC[C@@H](C)[C@@]5(C)O)CC[C@]43C)[C@@]2(C)CC[C@@H]1OC(C)=O", "pIC50": 4.63},
      {"molecule": "C[C@@H]1CC[C@]2(C(=O)Nc3ccccc3)CC[C@]3(C)C(=CC[C@@H]4[C@@]5(C)CC[C@H](O)[C@@](C)(CO)[C@@H]5CC[C@]43C)[C@@H]2[C@]1(C)O", "pIC50": "< 4.00"},
      {"molecule": "CC(=O)OC[C@@]1(C)[C@@H]2CC[C@]3(C)[C@H](CC=C4[C@H]5[C@](C(=O)NCCCO)(CC[C@@H](C)[C@@]5(C)O)CC[C@]43C)[C@@]2(C)CC[C@@H]1OC(C)=O", "pIC50": 4.87},
      {"molecule": "C[C@@H]1CC[C@]2(C(=O)Nc3ccccc3CO)CC[C@]3(C)C(=CC[C@@H]4[C@@]5(C)CC[C@H](O)[C@@](C)(CO)[C@@H]5CC[C@]43C)[C@@H]2[C@]1(C)O", "pIC50": "< 4.00"},
      {"molecule": "CC(=O)OC[C@@]1(C)[C@@H]2CC[C@]3(C)[C@H](CC=C4[C@H]5[C@](C(=O)Nc6ccccc6CO)(CC[C@@H](C)[C@@]5(C)O)CC[C@]43C)[C@@]2(C)CC[C@@H]1OC(C)=O", "pIC50": 5.09}
    ]}
  ]
}
